Results collected from several papers.
Each line is one published result; the experiments were not run side by side.
Target: 5'-AMP-activated protein kinase catalytic subunit alpha-1 (PRKAA1, Homo sapiens, UniProt Q13131)
Method: competition with immobilised ligand

Cc1c(NC(=O)c2cc(C(N)=O)nc3cc(F)ccc23)c(C(F)(F)F)nn1Cc1ccc(C(C)(C)C)cc1 has a remaining binding of 100% (cell-free assay; 1 µM).
COc1cnc(Nc2cccc(S(N)(=O)=O)c2)nc1N1CCN(c2ccccc2)CC1 gave a remaining binding of 100% (binding; 1 µM).
The remaining binding of O=C(NCC1CCOCC1)c1n[nH]cc1NC(=O)c1c(F)cccc1F is reported as 93% (binding; 1 µM).
O=C(c1ccc(Nc2ncc(Cl)c(-c3ccc(Cl)s3)n2)cc1)N1CCC(N2CCCC2)CC1 has a remaining binding of 8.1% (binding; 1 µM).
C=CC(=O)N1CCC(C(=O)NCC(=O)N2CCN(c3nc(-c4cnc(N)nc4C(F)F)nc(N4CCOCC4)n3)CC2)CC1 has a remaining binding of 97% (binding; 1 µM).
CNC(=O)[C@@H]1CC[C@@H](n2c(-c3ccc4cnccc4c3)nc3ccc(C(=O)NCc4cccc(C(N)=O)c4)cc32)C1 has a remaining binding of 84% (binding; 1 µM).
O=C(NCCCN1CCOCC1)c1ccc(Nc2nccc(-c3cc4ccccc4s3)n2)cc1 gave a remaining binding of 42% (binding; 1 µM).
C[C@@H]1CCN(c2nccc(-c3cnn4ncccc34)n2)C1 has a remaining binding of 99% (binding; 1 µM).
With CC(=O)N1CCC(c2ccc(C(=O)NC3=NCCN3)cc2C(F)(F)F)CC1 the remaining binding was 100% (cell-free assay; 1 µM).
CN(C)c1nccc(-c2cnn3ncccc23)n1 has a remaining binding of 100% (binding; 1 µM).
The remaining binding of CS(=O)(=O)NCC[C@H](NC(=O)c1cncc2c1cnn2-c1ccc(F)cc1)c1ccnc(S(C)(=O)=O)c1 is reported as 100% (cell-free assay; 1 µM).
For c1cncc(-c2cccc(Nc3nccc(NC4CCCCC4)n3)c2)c1, the remaining binding was 15% (binding; 10 µM).
CN(CCCC(F)(F)F)c1nccc(-c2cnn3ncccc23)n1 has a remaining binding of 100% (binding; 1 µM).
For CCN1CCN(Cc2ccc(C(=O)Nc3ccc(C)c(Oc4ccc5c(c4)CC(=O)N5)c3)cc2C(F)(F)F)CC1, the remaining binding was 100% (binding; 1 µM).
The remaining binding of O=S(=O)(NC1CCC(c2cc(F)ccc2F)(S(=O)(=O)c2ccc(Cl)cc2)CC1)C(F)(F)F (stereo not drawn) is reported as 100% (cell-free assay; 1 µM).
The remaining binding of Cc1cnn2ncc(-c3ccnc(N(C)C)n3)c2c1 is reported as 93% (binding; 1 µM).
With O=C(c1ccc(Nc2ncc(Cl)c(-c3cc4ccccc4s3)n2)cc1)N1CCC(N2CCCC2)CC1 the remaining binding was 5.7% (binding; 1 µM).
C[C@H](NC(=O)c1cnc2n1[C@](C)(Cc1ccc(C#N)cc1)C(=O)N2c1cc(Cl)c(F)c(Cl)c1)C(=O)NC1(c2ccccn2)CC1 has a remaining binding of 100% (cell-free assay; 1 µM).
For COc1ccnn2ncc(-c3ccnc(N(C)C)n3)c12, the remaining binding was 97% (binding; 1 µM).
CC(C)CC(=O)N1CCc2nc(-c3ccc(Br)cc3)nc(N(C)Cc3ccccc3)c2C1 gave a remaining binding of 100% (cell-free assay; 0.1 µM).
For N[C@H]1CCN(c2nccc(-c3cnn4ncccc34)n2)C1, the remaining binding was 100% (binding; 1 µM).
